Assays:
[1] = test system: Rat; assay: concentration in plasma after dosing; conditions: dosed: 2-Hydroxy-4-methoxybenzophenone, 100 mg/kg, oral, Female, F344
[2] = test system: Mouse; assay: concentration in plasma after dosing; conditions: 10 min; dosed: 2-Hydroxy-4-methoxybenzophenone; 50 mg/kg; iv; Female; B6C3F1
[3] = test system: Mouse; assay: concentration in plasma after dosing; conditions: 2 h; dosed: 2-Hydroxy-4-methoxybenzophenone; 500 mg/kg; oral; Female; B6C3F1
[4] = test system: Rat; assay: concentration in plasma after dosing; conditions: dosed: 2-Hydroxy-4-methoxybenzophenone, 100 mg/kg, oral, Female, F344; remark: listed apart in the source
[5] = test system: Rat; assay: concentration in plasma after dosing; conditions: 0.5 h; dosed: Primidone; 130 mg/kg; oral; Male; Harlan Sprague Dawley
[6] = test system: Rat; assay: concentration in plasma after dosing; conditions: 0.25 h; dosed: Primidone; 30 mg/kg; oral; Male; F344
[7] = test system: Rat; assay: concentration in plasma after dosing; conditions: 0.5 h; dosed: Primidone; 130 mg/kg; oral; Male; Harlan Sprague Dawley; remark: listed apart in the source
[8] = test system: Mouse; assay: concentration in plasma after dosing; conditions: dosed: 2,4-Dichlorophenoxyacetic acid, 1.0 mg/kg, oral, Male, B6C3F1
[9] = test system: Hamster; assay: concentration in plasma after dosing; conditions: dosed: 2,4-Dichlorophenoxyacetic acid, 8.0 mg/kg, oral, Male, Syrian Golden
In short: (§1)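 A PubMed search, classifier screening and manual review identified published in vivo toxicokinetic studies, which together with two structured collections supplied concentration-versus-time and amount-versus-time points. Points were mostly digitised from plot screenshots with WebPlotDigitizer, otherwise copied from tables. Dose, route, subject details and medium were hand-curated from each paper, and sampling and analytical methods are those of the sources, often unreported.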

[10] = test system: Hamster; assay: concentration in plasma after dosing; conditions: dosed: 2,4-Dichlorophenoxyacetic acid, 40 mg/kg, oral, Male, Syrian Golden
In short: as §1

[11] = test system: Rat; assay: concentration in brain after dosing; conditions: 3 h; dosed: alpha-Thujone; 50 mg/kg; oral; Male; Harlan Sprague Dawley
[12] = test system: Rat; assay: concentration in brain after dosing; conditions: 10 min; dosed: alpha-Thujone; 25 mg/kg; oral; Male; Harlan Sprague Dawley
[13] = test system: Rat; assay: concentration in plasma after dosing; conditions: 0.5 h; dosed: alpha-Thujone; 25 mg/kg; oral; Male; Harlan Sprague Dawley
[14] = test system: Rat; assay: concentration in brain after dosing; conditions: 0.5 h; dosed: alpha-Thujone; 50 mg/kg; oral; Female; Harlan Sprague Dawley
[15] = test system: Rat; assay: concentration in brain after dosing; conditions: 2.5 h; dosed: 76231-76-0; 3.0 mg/kg; iv; Female; F344
[16] = test system: Rat; assay: concentration in plasma after dosing; conditions: 1 h; dosed: Perfluorohexane-1-sulphonic acid – potassium salt; 16 mg/kg; oral; Male; F344
[17] = test system: Rat; assay: concentration in plasma after dosing; conditions: dosed: Perfluorohexane-1-sulphonic acid – potassium salt, 4 mg/kg, oral, Male, F344
[18] = test system: Rat; assay: concentration in kidney after dosing; conditions: 3 h; dosed: Perfluorohexane-1-sulphonic acid – potassium salt; 16 mg/kg; oral; Female; F344
[19] = test system: Rat; assay: concentration in liver after dosing; conditions: 6 h; dosed: Perfluorohexane-1-sulphonic acid – potassium salt; 16 mg/kg; oral; Female; F344
[20] = test system: Rat; assay: concentration in brain after dosing; conditions: 3 h; dosed: Perfluorohexane-1-sulphonic acid – potassium salt; 16 mg/kg; oral; Female; F344
[21] = test system: Rat; assay: concentration in plasma after dosing; conditions: dosed: Methyleugenol, 37 mg/kg, oral, Male, F344/N
[22] = test system: human; assay: concentration in blood after dosing; negative times count back from the end of exposure; conditions: dosed: trichloroethylene, 100 ppm, inhalation, duration: 6 hr, female
In short: as §1

[23] = test system: human; assay: concentration in blood after dosing; conditions: dosed: trichloroethylene, 100 ppm, inhalation, duration: 6 hr, male
In short: as §1

O=C(c1ccccc1)c1ccc(O)cc1O [2,4-Dihydroxybenzophenone]
concentration in plasma [ng/mL]
Conditions | 0.5 h | 3 h | 5 h | 10 min
[1] | 195 | – | 85.4 | –
[4] | – | 59 | – | 126

Conditions | concentration in plasma [ng/mL]
[2] | 1610
[3] | 104

CCC1(c2ccccc2)C(=O)NCNC1=O [Primidone]
Conditions | concentration in plasma [ng/mL]
[5] | 55800
[6] | 7800
[7] | 47000

O=C(O)COc1ccc(Cl)cc1Cl [2,4-Dichlorophenoxyacetic acid]
concentration in plasma [ng/mL]
Conditions | [8] | [9] | [10]
0.25 h | 3930 | 21800 | 57000
0.5 h | 3060 | 8620 | 88000
1 h | – | 1740 | 40700
1.5 h | – | 761 | 16600
2 h | 1790 | 1360 | 12000
2.5 h | – | 115 | –
3 h | 990 | – | –
4 h | – | – | 3730
5 min | 3890 | 25700 | 26600
6 h | 324 | 466 | 1400
8 h | 161 | – | –
10 h | – | – | 34300
10 min | 4270 | – | –

CC(C)[C@]12CC(=O)[C@H](C)[C@H]1C2 [alpha-Thujone]
Conditions | concentration in brain [ng/g] | concentration in plasma [ng/mL]
[11] | 652 | –
[12] | 3920 | –
[13] | – | 337
[14] | 8580 | –
[15] | 15.2 | –

O=S(=O)([O-])C(F)(F)C(F)(F)C(F)(F)C(F)(F)C(F)(F)C(F)(F)F.[K+] [Perfluorohexane-1-sulphonic acid – potassium salt]
Conditions | concentration in brain [ng/g] | concentration in kidney [ng/g] | concentration in liver [ng/g] | concentration in plasma [ng/mL]
[16] | – | – | – | 55600
[18] | – | 29100 | – | –
[19] | – | – | 80400 | –
[20] | 1600 | – | – | –

[17]
Conditions | concentration in plasma [ng/mL]
3 h | 28000
24 h | 31600
1200 h | 3240

C=CCc1ccc(OC)c(OC)c1 [Methyleugenol]
[21]
Conditions | concentration in plasma [ng/mL]
1 h | 59.2
5 h | 18.6

OCC(Cl)(Cl)Cl [trichloroethanol]
concentration in blood [ng/mL]
Conditions | 0 h | 18 h | 24 h | 42 h | 48 h | 66 h | 72 h | 90 h | 96 h | 160 h
[22] | 4610 | 4180 | 8180 | 6260 | 11800 | 6560 | 13100 | 5590 | 9980 | 1570
[23] | 4780 | 1170 | 3430 | 2780 | 6470 | 5220 | 10800 | 7860 | – | –

Conditions | concentration in blood [ng/mL]
[22], -6 h, during exposure | 212

Reference: EPA's CvTdb concentration-time database
